Reference: paper PMC8436581 (Molecular Diversity, 2021)
Entries after “also recorded” stand apart in the source; their conditions may differ. Read-outs that look alike come from different tables or passages of the source.

Key:
[1] = system: α-glycosidase; assay: In vitro α-glycosidase inhibition assay; type: biochemical; details: ratio of IC50 values against acarbose
[2] = system: α-glycosidase; assay: Enzyme kinetic study; type: biochemical; details: Lineweaver–Burk plot
Procedure, shortened: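 Double-reciprocal analysis: reciprocal rate (1/V) plotted against reciprocal substrate concentration (1/[S]) at several inhibitor concentrations to assign the inhibition mode; Ki obtained from a secondary plot of inhibitor concentration [I] versus 1/Vi'max.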

[3] = molecular target: α-glycosidase; details: cited from earlier work

Structure (SMILES)	improvement in potency compared to acarbose [1]	type of inhibition [2]	other results
O=C(Cn1cc(COc2ccc(-c3nc4ccccc4[nH]3)cc2)nn1)Nc1cnc(-c2ccccc2)s1 [9a, 2-{4-[4-(1H-1,3-benzodiazol-2-yl)phenoxymethyl]-1H-1,2,3-triazol-1-yl}-N-(2-phenyl-1,3-thiazol-5-yl)acetamide]	around 39 fold		
O=C(Cn1cc(COc2ccc(-c3nc4ccccc4[nH]3)cc2)nn1)Nc1cnc(-c2ccc(Br)cc2)s1 [9c, 2-{4-[4-(1H-1,3-benzodiazol-2-yl)phenoxymethyl]-1H-1,2,3-triazol-1-yl}-N-[2-(4-bromophenyl)-1,3-thiazol-5-yl]acetamide]		uncompetitive inhibitors; also recorded: uncompetitive type of inhibition	
COc1cc(-c2nc3ccccc3[nH]2)ccc1OCc1cn(CC(=O)Nc2cnc(-c3ccccc3)s2)nn1 [9g, 2-{4-[4-(1H-1,3-benzodiazol-2-yl)-2-methoxyphenoxymethyl]-1H-1,2,3-triazol-1-yl}-N-(2-phenyl-1,3-thiazol-5-yl)acetamide]		uncompetitive inhibitors; also recorded: uncompetitive type of inhibition	
COc1cc(-c2nc3ccccc3[nH]2)ccc1OCc1cn(CC(=O)Nc2cnc(-c3ccc(C)cc3)s2)nn1 [9i, 2-{4-[4-(1H-1,3-benzodiazol-2-yl)-2-methoxyphenoxymethyl]-1H-1,2,3-triazol-1-yl}-N-[2-(4-methylphenyl)-1,3-thiazol-5-yl]acetamide]	15 fold		
Cc1ccc(-c2ncc(NC(=O)Cn3cc(COc4ccc(-c5nc6ccc(C)cc6[nH]5)cc4)nn3)s2)cc1 [9m, 2-{4-[4-(6-Methyl-1H-1,3-benzodiazol-2-yl)phenoxymethyl]-1H-1,2,3-triazol-1-yl}-N-[2-(4-methylphenyl)-1,3-thiazol-5-yl]acetamide]		uncompetitive inhibitors; also recorded: uncompetitive type of inhibition	
C[C@H]1O[C@H](O[C@H]2[C@H](O)[C@@H](O)[C@@H](O[C@H]3[C@H](O)[C@@H](O)C(O)O[C@@H]3CO)O[C@@H]2CO)[C@H](O)[C@@H](O)[C@@H]1N[C@H]1C=C(CO)[C@@H](O)[C@H](O)[C@H]1O (stereo partly shown) [Acarbose]			IC50 ([3]; arylthiazole-pyridine derivatives): 856.5 ± 5.6 µM; IC50 ([3]; benzimidazole bearing bis-Schiff bases): 38.5 µM; IC50 ([3]; benzimidazole-1,2,3-triazole hybrids): 750 ± 12.5 µM; IC50 ([3]; benzimidazole-based oxadiazole derivatives): 38.5 ± 0.8 µM; IC50 ([3]; thiourea derivatives bearing benzimidazole): 774 µM
